One assay deals with T1, Angiotensin II receptor (Rattus norvegicus, UniProt P29089+P25095+P35351).
T1 sequence (P29089 whole entry): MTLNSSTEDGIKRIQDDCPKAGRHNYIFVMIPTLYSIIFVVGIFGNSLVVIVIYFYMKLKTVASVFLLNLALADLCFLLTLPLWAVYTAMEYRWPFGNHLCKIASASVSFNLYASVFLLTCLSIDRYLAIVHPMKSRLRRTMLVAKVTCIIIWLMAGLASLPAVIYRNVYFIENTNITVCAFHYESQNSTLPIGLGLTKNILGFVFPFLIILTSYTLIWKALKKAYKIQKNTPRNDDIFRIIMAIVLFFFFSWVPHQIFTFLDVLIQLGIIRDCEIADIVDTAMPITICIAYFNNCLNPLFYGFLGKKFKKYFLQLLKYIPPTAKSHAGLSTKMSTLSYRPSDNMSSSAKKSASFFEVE
T1 sequence (P25095 whole entry): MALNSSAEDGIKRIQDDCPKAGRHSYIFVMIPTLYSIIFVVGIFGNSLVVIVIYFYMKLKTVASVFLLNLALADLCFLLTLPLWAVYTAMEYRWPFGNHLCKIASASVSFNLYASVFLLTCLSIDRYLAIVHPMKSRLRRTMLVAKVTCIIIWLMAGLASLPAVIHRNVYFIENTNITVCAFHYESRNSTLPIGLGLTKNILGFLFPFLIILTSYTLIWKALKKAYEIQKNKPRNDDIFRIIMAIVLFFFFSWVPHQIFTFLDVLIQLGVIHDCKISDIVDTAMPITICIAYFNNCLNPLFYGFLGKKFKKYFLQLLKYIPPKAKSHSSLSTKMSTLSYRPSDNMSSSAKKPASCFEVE
T1 sequence (P35351 whole entry): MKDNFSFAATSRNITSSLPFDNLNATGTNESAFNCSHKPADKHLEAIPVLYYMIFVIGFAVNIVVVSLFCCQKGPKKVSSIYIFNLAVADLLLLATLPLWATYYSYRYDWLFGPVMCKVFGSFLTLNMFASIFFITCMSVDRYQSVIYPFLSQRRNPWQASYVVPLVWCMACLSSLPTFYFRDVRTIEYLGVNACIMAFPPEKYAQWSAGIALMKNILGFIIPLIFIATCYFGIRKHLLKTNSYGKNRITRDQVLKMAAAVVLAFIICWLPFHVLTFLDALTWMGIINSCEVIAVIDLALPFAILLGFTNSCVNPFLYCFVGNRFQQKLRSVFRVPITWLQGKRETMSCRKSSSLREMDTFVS
The experiment in a line: Angiotensin II receptor antagonist activity was tested in rat isolated uterus assay using [Asp1,Ile5]ANG II (human angiotensin II) as the standard. Type of assay: functional, tissue-based. Put shortly: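 Defatted, halved uterine horns from diethylstilbestrol-primed virgin Sprague-Dawley rats (150–250 g), at 1 g tension in a 3-mL bath at pH 7.0, oxygen-gassed (150 mM NaCl, 5.6 mM KCl, 0.18 mM CaCl2, 1.8 mM NaHCO3, 1.4 mM glucose). Isotonic recording of contraction. pA2 is the negative log of the antagonist concentration that cuts the response to an EC50 dose of human ANG II down to the response to half the EC50 dose. Mean ± SEM.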

In assay [1] the target is T2, Angiotensin II receptor (Rattus norvegicus) (UniProt P29089+P25095+P35351). In words: Angiotensin II receptor agonist activity was tested in rat isolated uterus assay using [Asp1,Ile5]ANG II (human angiotensin II) as the standard. Type of assay: functional, tissue-based. The procedure, abridged: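 Uterine horns from diethylstilbestrol-primed virgin Sprague-Dawley rats (150–250 g), defatted and halved. Each half held at 1 g tension in a 3-mL bath at pH 7.0, oxygen-gassed (150 mM NaCl, 5.6 mM KCl, 0.18 mM CaCl2, 1.8 mM NaHCO3, 1.4 mM glucose). Contractions recorded isotonically. Agonism measured by matching each response to an equivalent response to human ANG II. Mean ± SEM.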

Assay [2] deals with T2, Angiotensin II receptor (Rattus norvegicus). The experiment in a line: Compound was evaluated for the antagonistic activity against rat Angiotensin II receptor by using isometric bioassay system. Type of assay: functional.

SMILES strings stand for the structures.

Broadly, the pA2 is a measure of antagonist potency on a negative log scale. In turn, `CC[C@H](C)[C@H](NC(=O)[C@@H]1CCCN1C(=O)[C@H](Cc1c[nH]cn1)NC(=O)[C@@H](NC(=O)[C@H](Cc1ccccc1)NC(=O)[C@@H](NC(=O)[C@H](CCCN=C(N)N)NC(=O)CNC)C(C)C)[C@@H](C)CC)C(=O)O` displayed a pA2 at Angiotensin II receptor of 6.7. Further, the Activity in assay [1] was less than 0.1%.
Turning to `CC[C@H](C)[C@H](NC(=O)[C@@H]1CCCN1C(=O)[C@H](Cc1c[nH]cn1)NC(=O)[C@@H](NC(=O)[C@H](Cc1ccc(OC)cc1)NC(=O)[C@@H](NC(=O)[C@H](CCCN=C(N)N)NC(=O)CNC)C(C)C)[C@@H](C)CC)C(=O)O`, at Angiotensin II receptor, the pA2 came out at 6.6. For the same compound, the Activity in assay [1] is less than 0.1%.
On to `CC[C@H](C)[C@H](NC(=O)[C@@H](NC(=O)[C@H](CCCN=C(N)N)NC(=O)CNC)C(C)C)C(=O)N[C@H](C(=O)N[C@@H](Cc1c[nH]cn1)C(=O)N1CCC[C@H]1C(=O)N[C@@H](Cc1ccccc1)C(=O)O)[C@@H](C)CC`, for which the pA2 on Angiotensin II receptor is less than 6.
Consider `CC[C@H](C)[C@H](NC(=O)[C@H]1CCCN1C(=O)[C@H](Cc1c[nH]cn1)NC(=O)[C@@H](NC(=O)[C@@H](Cc1ccc(O)cc1)NC(=O)[C@@H](NC(=O)[C@H](CCCN=C(N)N)NC(=O)CNC)C(C)C)[C@@H](C)CC)C(=O)O`, for which the Activity in assay [1] is less than 0.1%.
In the case of `CC[C@H](C)[C@H](NC(=O)[C@@H](NC(=O)[C@@H](NC(=O)[C@H](CCCN=C(N)N)NC(=O)CNC)C(C)C)[C@@H](C)O)C(=O)N[C@@H](Cc1c[nH]cn1)C(=O)N1CCC[C@H]1C(=O)N[C@@H](Cc1ccccc1)C(=O)O`, the pA2 on Angiotensin II receptor is given as less than 6.
`CC[C@H](C)[C@H](NC(=O)[C@H](Cc1ccc(OC)cc1)NC(=O)[C@@H](NC(=O)[C@H](CCCN=C(N)N)NC(=O)[C@H](C)N)C(C)C)C(=O)N[C@@H](Cc1c[nH]cn1)C(=O)N1CCC[C@@H]1C(=O)N[C@@H](Cc1ccccc1)C(=O)O`: the Activity in assay [1] is less than 0.1%.
Still for that read-out and setting: for `CC[C@H](C)[C@H](NC(=O)[C@H](Cc1ccc(OC)cc1)NC(=O)[C@@H](NC(=O)[C@H](CCCN=C(N)N)NC(=O)[C@@H]1CCCN1)C(C)C)C(=O)N[C@@H](Cc1c[nH]cn1)C(=O)N1CCC[C@@H]1C(=O)N[C@@H](Cc1ccccc1)C(=O)O` the value was 0.3%; for `CC[C@H](C)[C@H](NC(=O)[C@@H]1C[C@@H](O)CN1C(=O)[C@@H](NC(=O)[C@H](CCCN=C(N)N)NC(=O)CNC)C(C)C)C(=O)N[C@@H](Cc1c[nH]cn1)C(=O)N1CCC[C@@H]1C(=O)N[C@@H](Cc1ccccc1)C(=O)O`, less than 0.1%.
Regarding `CC[C@H](C)[C@H](NC(=O)[C@H](Cc1ccccc1)NC(=O)[C@@H](NC(=O)[C@H](CCCN=C(N)N)NC(=O)CNC)C(C)C)C(=O)N[C@@H](Cc1c[nH]cn1)C(=O)N1CCC[C@H]1C(=O)N[C@@H](Cc1ccccc1)C(=O)O`, the pA2 on Angiotensin II receptor was determined as 7.9. The compound also had an Activity in assay [1] of 22%.
On Angiotensin II receptor, `CC[C@H](C)[C@H](NC(=O)[C@@H](Cc1ccccc1)NC(=O)[C@@H](NC(=O)[C@H](CCCN=C(N)N)NC(=O)CNC)C(C)C)C(=O)N[C@@H](Cc1c[nH]cn1)C(=O)N1CCC[C@@H]1C(=O)N[C@@H](Cc1ccccc1)C(=O)O` registered a pA2 of less than 5.5. The Activity in assay [1] was less than 0.1%.
Take `CC[C@H](C)[C@H](NC(=O)[C@@H](Cc1ccc(O)cc1)NC(=O)[C@@H](NC(=O)[C@H](CCCN=C(N)N)NC(=O)CNC)C(C)C)C(=O)N[C@@H](Cc1c[nH]cn1)C(=O)N1CCC[C@@H]1C(=O)N[C@@H](Cc1ccccc1)C(=O)O`: the Activity in assay [1] came out at 2%.
As to `CCOc1ccc(C[C@H](NC(=O)[C@@H](NC(=O)[C@H](CCCN=C(N)N)NC(=O)CNC)C(C)C)C(=O)N[C@H](C(=O)N[C@@H](Cc2c[nH]cn2)C(=O)N2CCC[C@H]2C(=O)N[C@@H](Cc2ccccc2)C(=O)O)[C@@H](C)CC)cc1`, the pA2 at Angiotensin II receptor is less than 6. Also, the Activity in assay [1] came out at 0.2%.
With `CC[C@H](C)[C@H](NC(=O)[C@H]1CCCN1C(=O)[C@H](Cc1c[nH]cn1)NC(=O)[C@@H](NC(=O)[C@@H](Cc1ccccc1)NC(=O)[C@@H](NC(=O)[C@H](CCCN=C(N)N)NC(=O)CNC)C(C)C)[C@@H](C)CC)C(=O)O`, at Angiotensin II receptor, the pA2 was less than 5. This compound also yielded an Activity in assay [1] of less than 0.1%.
Turning to `CC[C@H](C)[C@H](NC(=O)[C@@H](Cc1ccc(O)cc1)NC(=O)[C@@H](NC(=O)[C@H](CCCN=C(N)N)NC(=O)CNC)C(C)C)C(=O)N[C@@H](Cc1c[nH]cn1)C(=O)N1CCC[C@H]1C(=O)N[C@@H](Cc1ccccc1)C(=O)O`, the pA2 at Angiotensin II receptor is on record as less than 6.5.
On Angiotensin II receptor, `CC[C@H](C)[C@H](NC(=O)[C@H](Cc1ccc(OC)cc1)NC(=O)[C@@H](NC(=O)[C@H](CCCN=C(N)N)NC(=O)[C@H](C)N)C(C)C)C(=O)N[C@@H](Cc1c[nH]cn1)C(=O)N1CCC[C@H]1C(=O)N[C@@H](Cc1ccccc1)C(=O)O` registered a pA2 of less than 6.
On the same count and under the same terms, for `CC[C@H](C)[C@H](NC(=O)[C@@H]1C[C@@H](O)CN1C(=O)[C@@H](NC(=O)[C@H](CCCN=C(N)N)NC(=O)CNC)C(C)C)C(=O)N[C@@H](Cc1c[nH]cn1)C(=O)N1CCC[C@H]1C(=O)N[C@@H](Cc1ccccc1)C(=O)O` the value was less than 5.
As for `CC[C@H](C)[C@H](NC(=O)[C@H](Cc1ccc(OC)cc1)NC(=O)[C@@H](NC(=O)[C@H](CCCN=C(N)N)NC(=O)CNC)C(C)C)C(=O)N[C@@H](Cc1c[nH]cn1)C(=O)N1CCC[C@H]1C(=O)N[C@@H](Cc1ccccc1)C(=O)O`, on Angiotensin II receptor, the pA2 stood at 7.5. For the same compound, the values for the Activity in assay [1] and in assay [2] were less than 0.1% and 8.1, respectively.
In assay [1], `CC[C@H](C)[C@H](NC(=O)C1CCCN1C(=O)[C@H](Cc1c[nH]cn1)NC(=O)[C@@H](NC(=O)[C@H](Cc1ccc(O)cc1)NC(=O)[C@@H](NC(=O)[C@H](CCCN=C(N)N)NC(=O)CNC)C(C)C)[C@@H](C)CC)C(=O)O` (single isomer, unassigned) showed an Activity of less than 0.1%.
Regarding `CC[C@H](C)[C@H](NC(=O)[C@H](Cc1ccc(OC)cc1)NC(=O)[C@@H](NC(=O)[C@H](CCCN=C(N)N)NC(=O)[C@@H]1CCCN1)C(C)C)C(=O)N[C@@H](Cc1c[nH]cn1)C(=O)N1CCC[C@H]1C(=O)N[C@@H](Cc1ccccc1)C(=O)O`, the pA2 at Angiotensin II receptor is less than 6.
Regarding `CC[C@H](C)[C@H](NC(=O)[C@@H](NC(=O)[C@H](CCCN=C(N)N)NC(=O)CNC)C(C)C)C(=O)N[C@H](C(=O)N[C@@H](Cc1c[nH]cn1)C(=O)N1CCC[C@@H]1C(=O)N[C@@H](Cc1ccccc1)C(=O)O)[C@@H](C)CC`, in assay [1], the Activity is 0.2%.
`CC[C@H](C)[C@H](NC(=O)[C@@H](NC(=O)[C@@H](NC(=O)[C@H](CCCN=C(N)N)NC(=O)CNC)C(C)C)[C@H](C)O)C(=O)N[C@@H](Cc1c[nH]cn1)C(=O)N1CCC[C@@H]1C(=O)N[C@@H](Cc1ccccc1)C(=O)O`: the Activity in assay [1] turned out to be 2%.

(Values after ChEMBL document CHEMBL1123284, “Structure-activity relationships for the competitive angiotensin antagonist [sarcosine,O-methyltyrosine4]angiotensin II (sarmesin)” (J Med Chem, 1986).)
